ChEMBL document CHEMBL1275592, “AmpN-AmpG operon is essential for expression of L1 and L2 beta-lactamases in Stenotrophomonas maltophilia” (2010)
In brackets after ≈: the same amount, converted by molar mass.

Tests used:
Assay type in all cases: functional
[1] = system: Stenotrophomonas maltophilia; assay: Antimicrobial activity against ampN deficient Stenotrophomonas maltophilia KJ harboring ampG with xylE-Gmomega cassette insertion by agar dilution method
Summary of the method: (§1)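 MICs were determined in triplicate by standard 2-fold serial agar dilution, following CLSI guidelines.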

[2] = system: Stenotrophomonas maltophilia; assay: Antimicrobial activity against Stenotrophomonas maltophilia KJ harboring pRK415 plasmid by agar dilution method; summary of the method: as §1
[3] = system: Stenotrophomonas maltophilia; assay: Antimicrobial activity against Stenotrophomonas maltophilia KJ harboring pRK-NG plasmid by agar dilution method; summary of the method: as §1
[4] = system: Stenotrophomonas maltophilia; assay: Antimicrobial activity against Stenotrophomonas maltophilia KJ by agar dilution method; summary of the method: as §1
[5] = system: Stenotrophomonas maltophilia; assay: Antimicrobial activity against Stenotrophomonas maltophilia KJN2 harboring pRK-EcG plasmid and ampN with xylE-Gmomega cassette insertion by agar dilution method; summary of the method: as §1
[6] = system: Stenotrophomonas maltophilia; assay: Antimicrobial activity against ampN deficient Stenotrophomonas maltophilia KJ by agar dilution method; summary of the method: as §1
[7] = system: Stenotrophomonas maltophilia; assay: Antimicrobial activity against Stenotrophomonas maltophilia KJN2 harboring pRK-G plasmid and ampN with xylE-Gmomega cassette insertion by agar dilution method; summary of the method: as §1
[8] = system: Stenotrophomonas maltophilia; assay: Antimicrobial activity against Stenotrophomonas maltophilia KJN1 harboring ampN with xylE-Gmomega cassette insertion by agar dilution method; summary of the method: as §1
[9] = system: Stenotrophomonas maltophilia; assay: Antimicrobial activity against Stenotrophomonas maltophilia KJN2 harboring pRK-NG plasmid and ampN with xylE-Gmomega cassette insertion by agar dilution method; summary of the method: as §1
[10] = system: Stenotrophomonas maltophilia; assay: Antimicrobial activity against Stenotrophomonas maltophilia KJN2 harboring pRK415 plasmid and ampN with xylE-Gmomega cassette insertion by agar dilution method; summary of the method: as §1
[11] = system: Stenotrophomonas maltophilia; assay: Antimicrobial activity against Stenotrophomonas maltophilia KJG harboring ampG with xylE-Gmomega cassette insertion by agar dilution method; summary of the method: as §1
[12] = system: Stenotrophomonas maltophilia; assay: Antimicrobial activity against Stenotrophomonas maltophilia KJN2 harboring ampN with xylE-Gmomega cassette insertion by agar dilution method; summary of the method: as §1
[13] = system: Stenotrophomonas maltophilia; assay: Antimicrobial activity against Stenotrophomonas maltophilia KJG harboring ampG with xylE-Gmomega cassette insertion by Etest
Summary of the method: (§2)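 Imipenem and meropenem MICs were read from Etest strips, following the manufacturer's instructions.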

[14] = system: Stenotrophomonas maltophilia; assay: Antimicrobial activity against Stenotrophomonas maltophilia KJN1 harboring ampN with xylE-Gmomega cassette insertion by Etest; summary of the method: as §2
[15] = system: Stenotrophomonas maltophilia; assay: Antimicrobial activity against Stenotrophomonas maltophilia KJN2 harboring pRK-EcG plasmid and ampN with xylE-Gmomega cassette insertion by Etest; summary of the method: as §2
[16] = system: Stenotrophomonas maltophilia; assay: Antimicrobial activity against Stenotrophomonas maltophilia KJN2 harboring pRK-NG plasmid and ampN with xylE-Gmomega cassette insertion by Etest; summary of the method: as §2
[17] = system: Stenotrophomonas maltophilia; assay: Antimicrobial activity against Stenotrophomonas maltophilia KJN2 harboring pRK-G plasmid and ampN with xylE-Gmomega cassette insertion by Etest; summary of the method: as §2
[18] = system: Stenotrophomonas maltophilia; assay: Antimicrobial activity against Stenotrophomonas maltophilia KJN2 harboring ampN with xylE-Gmomega cassette insertion by Etest; summary of the method: as §2
[19] = system: Stenotrophomonas maltophilia; assay: Antimicrobial activity against Stenotrophomonas maltophilia KJ by Etest; summary of the method: as §2
[20] = system: Stenotrophomonas maltophilia; assay: Antimicrobial activity against ampN deficient Stenotrophomonas maltophilia KJ harboring ampG with xylE-Gmomega cassette insertion by Etest; summary of the method: as §2
[21] = system: Stenotrophomonas maltophilia; assay: Antimicrobial activity against Stenotrophomonas maltophilia KJN2 harboring pRK415 plasmid and ampN with xylE-Gmomega cassette insertion by Etest; summary of the method: as §2
[22] = system: Stenotrophomonas maltophilia; assay: Antimicrobial activity against ampN deficient Stenotrophomonas maltophilia KJ by Etest; summary of the method: as §2

| SMILES | MIC [1] [µg/mL] | MIC [2] [µg/mL] | MIC [3] [µg/mL] | MIC [4] [µg/mL] | MIC [5] [µg/mL] | MIC [6] [µg/mL] | MIC [7] [µg/mL] | MIC [8] [µg/mL] | MIC [9] [µg/mL] | MIC [10] [µg/mL] | MIC [11] [µg/mL] | MIC [12] [µg/mL] | other results |
| --- | --- | --- | --- | --- | --- | --- | --- | --- | --- | --- | --- | --- | --- |
| CC1(C)S[C@@H]2[C@H](NC(=O)C(C(=O)O)c3ccccc3)C(=O)N2[C@H]1C(=O)O (some centres undefined) [CARBENICILLIN] | 2 (≈ 5.29 µM) | 1020 (≈ 2710 µM) | 1020 (≈ 2710 µM) | 1020 (≈ 2710 µM) | 512 (≈ 1350 µM) | 4 (≈ 10.6 µM) | 4 (≈ 10.6 µM) | 8 (≈ 21.1 µM) | 1020 (≈ 2710 µM) | 4 (≈ 10.6 µM) | 2 (≈ 5.29 µM) | 2 (≈ 5.29 µM) | – |
| CCN1CCN(C(=O)N[C@@H](C(=O)N[C@@H]2C(=O)N3[C@@H]2SC(C)(C)[C@@H]3C(=O)O)c2ccccc2)C(=O)C1=O [PIPERACILLIN] | 16 (≈ 30.9 µM) | 1020 (≈ 1980 µM) | 1020 (≈ 1980 µM) | 1020 (≈ 1980 µM) | 512 (≈ 989 µM) | 32 (≈ 61.8 µM) | 32 (≈ 61.8 µM) | 32 (≈ 61.8 µM) | 1020 (≈ 1980 µM) | 16 (≈ 30.9 µM) | 32 (≈ 61.8 µM) | 16 (≈ 30.9 µM) | – |
| C[C@@H](O)[C@H]1C(=O)N2C(C(=O)O)=C(SCCNC=N)C[C@H]12 [IMIPENEM ANHYDROUS] | – | – | – | – | – | – | – | – | – | – | – | – | MIC [13]: 2 µg/mL (≈ 6.68 µM); MIC [14]: 4 µg/mL (≈ 13.4 µM); MIC [15]: > 32 µg/mL; MIC [16]: > 32 µg/mL; MIC [17]: 3 µg/mL (≈ 10 µM); MIC [18]: 2 µg/mL (≈ 6.68 µM); MIC [19]: > 32 µg/mL; MIC [20]: 2 µg/mL (≈ 6.68 µM); MIC [21]: 1.5 µg/mL (≈ 5.01 µM); MIC [22]: 4 µg/mL (≈ 13.4 µM) |
